Test [1] deals with T1, Muscarinic acetylcholine receptor M1 (Homo sapiens) (UniProt P11229).
T1 sequence (whole entry): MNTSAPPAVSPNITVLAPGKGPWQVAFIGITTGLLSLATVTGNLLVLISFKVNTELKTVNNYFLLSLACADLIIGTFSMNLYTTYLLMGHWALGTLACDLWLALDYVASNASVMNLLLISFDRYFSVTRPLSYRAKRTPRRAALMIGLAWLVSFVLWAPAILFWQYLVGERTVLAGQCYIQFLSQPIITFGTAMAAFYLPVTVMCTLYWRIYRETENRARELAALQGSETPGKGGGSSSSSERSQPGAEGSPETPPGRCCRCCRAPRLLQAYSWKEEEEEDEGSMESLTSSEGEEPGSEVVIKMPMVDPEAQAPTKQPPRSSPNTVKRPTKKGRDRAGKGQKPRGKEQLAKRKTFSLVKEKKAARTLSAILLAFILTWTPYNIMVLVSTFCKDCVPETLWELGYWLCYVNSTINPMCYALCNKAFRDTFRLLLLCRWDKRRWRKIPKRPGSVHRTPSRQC
The test can be described thus: Agonist activity at human cloned muscarinic M1 receptor expressed in CHO cells assessed as effect on calcium mobilization by FLIPR. Format: functional, cell-based. The essentials:
(§1)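 CHO cells stably carrying cloned human M1, M2 or M3 receptor; compound applied alone and checked for direct receptor stimulation, read as calcium mobilization on a standard FLIPR protocol.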

Test [2] deals with Mus musculus. The test can be described thus: Bronchoprotection in Balb/C mouse bronchoconstriction model assessed as inhibition of aerosolized methacholin-induced bronchoconstriction at 0.5 ug administered intranasally before 0.25 to 48 hrs before methacholin challenge. The class given is functional, organism-based. The essentials:
(§2)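 Balb/C mice (n = 4) dosed intranasally at 0.5 or 5.0 µg per mouse, then challenged with aerosolized methacholine 30 mg/ml for 2 min at 0.25–48 h after dosing; Penh by plethysmography over 5 min, expressed as post-drug/pre-drug Penh ratio.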

Test [3] concerns the target T2, Muscarinic acetylcholine receptor M2 (Homo sapiens) (UniProt P08172).
T2 sequence (whole entry): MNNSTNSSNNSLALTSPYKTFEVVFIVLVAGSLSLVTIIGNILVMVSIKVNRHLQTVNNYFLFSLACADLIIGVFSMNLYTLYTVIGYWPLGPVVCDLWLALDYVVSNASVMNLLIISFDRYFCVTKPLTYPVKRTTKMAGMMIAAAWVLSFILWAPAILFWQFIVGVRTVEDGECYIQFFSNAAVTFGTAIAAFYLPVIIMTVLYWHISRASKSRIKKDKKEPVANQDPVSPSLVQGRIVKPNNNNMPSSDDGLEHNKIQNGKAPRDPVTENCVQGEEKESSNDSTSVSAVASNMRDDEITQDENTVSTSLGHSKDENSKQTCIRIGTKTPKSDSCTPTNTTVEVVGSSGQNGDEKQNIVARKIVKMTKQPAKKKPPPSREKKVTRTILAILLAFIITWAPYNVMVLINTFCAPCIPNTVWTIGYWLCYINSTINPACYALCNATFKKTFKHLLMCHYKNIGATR
The test can be described thus: Agonist activity at human cloned muscarinic M2 receptor expressed in CHO cells assessed as effect on calcium mobilization by FLIPR. The class given is functional, cell-based. The essentials:
as §1

Test [4] deals with Mus musculus. Nature of the test: Bronchoprotection in Balb/C mouse bronchoconstriction model assessed as inhibition of aerosolized methacholin-induced bronchoconstriction administered intranasally before 5 hrs before methacholin challenge. Format: functional, organism-based. The essentials: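 Balb/C mice (n = 4) dosed intranasally across a dose range (µg/mouse), challenged 5 h later with aerosolized methacholine 30 mg/ml for 2 min; Penh by whole-body plethysmography over 5 min; ratio of post-drug to pre-drug Penh (1.0 = 0% inhibition, 0.0 = 100%); ED50 from dose–response.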

For test [5], the target named is T3, Muscarinic acetylcholine receptor M3 (Homo sapiens, UniProt P20309). Nature of the test: Antagonist activity against human cloned muscarinic M3 receptor expressed in CHO cells assessed as inhibition of acetylcholine-induced calcium mobilization by measuring ratio of acetylcholine EC50 in presence and absence of compound by FLIPR assay. Format: functional, cell-based. To be noted: read-out: pA2 (converted). The essentials: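 CHO cells expressing cloned human M3 receptor, stimulated with ACh. Calcium mobilization read by a standard FLIPR protocol. ACh EC50 was measured with and without a single concentration of compound, and pA2 was derived from the ratio of the EC50s.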
Target sequence in this assay (P20309 whole entry): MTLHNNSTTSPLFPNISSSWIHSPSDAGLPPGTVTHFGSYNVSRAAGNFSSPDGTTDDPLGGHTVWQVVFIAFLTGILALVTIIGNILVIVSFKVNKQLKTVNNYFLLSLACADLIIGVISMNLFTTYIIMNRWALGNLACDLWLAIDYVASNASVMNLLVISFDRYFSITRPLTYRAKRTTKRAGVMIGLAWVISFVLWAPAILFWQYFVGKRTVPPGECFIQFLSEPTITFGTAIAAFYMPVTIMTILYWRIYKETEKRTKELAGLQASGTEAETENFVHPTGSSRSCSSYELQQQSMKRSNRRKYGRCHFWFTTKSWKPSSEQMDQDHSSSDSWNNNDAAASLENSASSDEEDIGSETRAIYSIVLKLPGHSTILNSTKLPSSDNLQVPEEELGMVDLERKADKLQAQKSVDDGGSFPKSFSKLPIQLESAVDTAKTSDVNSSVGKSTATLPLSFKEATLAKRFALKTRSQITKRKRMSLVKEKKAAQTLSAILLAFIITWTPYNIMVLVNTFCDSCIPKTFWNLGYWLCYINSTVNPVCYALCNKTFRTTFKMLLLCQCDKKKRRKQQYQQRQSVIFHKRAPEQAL

The subject of test [6] is Mus musculus. Nature of the test: Bronchoprotection in Balb/C mouse bronchoconstriction model assessed as inhibition of aerosolized methacholin-induced bronchoconstriction at 5 ug administered intranasally before 0.25 to 48 hrs before methacholin challenge. The class given is functional, organism-based. The essentials: as §2
Test [7] addresses T4, Muscarinic acetylcholine receptor M2 (Homo sapiens, UniProt P08172).
T4 sequence (P08172 whole entry): T2 sequence (whole entry)
The test can be described thus: Antagonist activity against human cloned muscarinic M2 receptor expressed in CHO cells assessed as inhibition of acetylcholine-induced calcium mobilization by FLIPR. Format: functional, cell-based.

The target in test [8] is T3, Muscarinic acetylcholine receptor M3. The test can be described thus: Antagonist activity against human cloned muscarinic M3 receptor expressed in CHO cells assessed as inhibition of acetylcholine-induced calcium mobilization by FLIPR. The class given is functional, cell-based.
Target sequence in this assay (P20309 whole entry): as above
In test [9] the target is T4, Muscarinic acetylcholine receptor M2. The test can be described thus: Displacement of [3H]N-methyl Scopolamine from human cloned muscarinic M2 receptor expressed in CHO cell membrane. The class given is cell membranes. The essentials: (§3)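 SPA format with CHO cell membrane preparations bearing human M1 or M2 receptor; competition versus 0.5 nM [3H]-N-methyl scopolamine; Ki reported; mean of two or more independent assays.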

For test [10], the target named is T5, Muscarinic acetylcholine receptor M1 (Homo sapiens, UniProt P11229).
T5 sequence (P11229 whole entry): T1 sequence (whole entry)
Nature of the test: Displacement of [3H]N-methyl Scopolamine from human cloned muscarinic M1 receptor expressed in CHO cell membrane. The class given is cell membranes. The essentials: as §3

Test [11] addresses T4, Muscarinic acetylcholine receptor M2. Nature of the test: Antagonist activity against human cloned muscarinic M2 receptor expressed in CHO cells assessed as inhibition of acetylcholine-induced calcium mobilization by measuring ratio of acetylcholine EC50 in presence and absence of compound by FLIPR assay. The class given is functional, cell-based. To be noted: read-out: pA2 (converted). The essentials:
(§4)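 Run as pA2 determination on FLIPR in CHO cells expressing human M1 or M2 receptor: ACh concentration–response run with and without a single concentration of compound, calcium mobilization read, and the ratio of ACh EC50 values used to derive pA2.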

Test [12] concerns the target T5, Muscarinic acetylcholine receptor M1. The test can be described thus: Antagonist activity against human cloned muscarinic M1 receptor expressed in CHO cells assessed as inhibition of acetylcholine-induced calcium mobilization by measuring ratio of acetylcholine EC50 in presence and absence of compound by FLIPR assay. The class given is functional, cell-based. To be noted: read-out: pA2 (converted). The essentials: as §4

In test [13] the target is T3, Muscarinic acetylcholine receptor M3. The test can be described thus: Displacement of [3H]N-methyl Scopolamine from human cloned muscarinic M3 receptor expressed in CHO cell membrane. Format: cell membranes. The essentials: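 SPA-format competition binding on membranes from CHO cells expressing the human M3 receptor, against 0.5 nM [3H]-N-methyl scopolamine. Ki values are the mean of two or more independent assays.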
Target sequence in this assay (P20309 whole entry): as above

Test [14] has the same target. Nature of the test: Agonist activity at human cloned muscarinic M3 receptor expressed in CHO cells assessed as effect on calcium mobilization by FLIPR. Format: functional, cell-based. The essentials:
as §1
Target sequence in this assay (P20309 whole entry, looked up): as the sequence (P20309 whole entry) above

The target in test [15] is T5, Muscarinic acetylcholine receptor M1. The test can be described thus: Antagonist activity against human cloned muscarinic M1 receptor expressed in CHO cells assessed as inhibition of acetylcholine-induced calcium mobilization by FLIPR. Format: functional, cell-based.
Test [16] relates to Mus musculus. Nature of the test: Bronchoprotection in Balb/C mouse bronchoconstriction model assessed as inhibition of aerosolized methacholin-induced bronchoconstriction at 5 ug administered intranasally 24 hrs before methacholin challenge. Format: functional.
Test [17] has as its system Mus musculus. The test can be described thus: Bronchoprotection in Balb/C mouse bronchoconstriction model assessed as inhibition of aerosolized methacholin-induced bronchoconstriction at 50 ug administered intranasally 24 hrs before methacholin challenge. Format: functional. The essentials: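 Conscious mice given compound by inhalation at 50 µg per mouse 24 h before challenge with aerosolized methacholine; bronchoconstriction inhibition recorded.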

Active and inactive are the calls of the source. No cut-off for these calls is given here. Bounds are passed on as bounds.

The values that follow come from ChEMBL document CHEMBL1153488, “Discovery of (3-endo)-3-(2-cyano-2,2-diphenylethyl)-8,8-dimethyl-8-azoniabicyclo[3.2.1]octane bromide as an efficacious inhaled muscarinic acetylcholine receptor antagonist for the treatment of COPD” (Bioorg Med Chem Lett, 2009).

Consider `C[N+]1(C)[C@@H]2CC[C@H]1C[C@@H](CC(C#N)(c1ccccc1)c1ccccc1)C2.[Br-]`, for which the outcome in test [1], in [3] and in test [14] was inactive. Also, the result with Mus musculus [2] and in the test with Mus musculus [6] was Active. Also, the Activity entry in the test with Mus musculus [4] was “Dose-dependent effect”. In addition, the Kb was 0.02 nM in test [5], 0.0501 nM in test [11] and 0.00398 nM in [12]. In addition, the IC50 in [7], in [8] and in test [15] was below 10 nM throughout. Moreover, the Ki in [9] is 0.158 nM; in test [10], 0.0501 nM; in test [13], 0.0631 nM. Also, the “inhibition (INH)” value in the test with Mus musculus [16] is above 95%.

Take `CN1[C@@H]2CC[C@H]1C[C@@H](CC(O)(c1ccccc1)c1ccccc1)C2`: the outcome in [1], in test [3] and in test [14] was inactive. The results for the Kb in [5], in test [11] and in test [12] were 2.51 nM, 3.98 nM and 0.794 nM, respectively. Also, the IC50 in test [7], in [8] and in test [15] was below 10 nM in each case. In addition, the Ki is 6.31 nM in test [9], 0.501 nM in [10] and 2 nM in test [13]. For the same compound, the “inhibition (INH)” value in the test on Mus musculus [17] is reported as below 5%.
